The structures appear in SMILES notation.

One assay relates to MDA-MB-231. The experiment in a line: Down regulation of H3K9 dimethylation in human MDA-MB-231 cells after 24 to 72 hrs by Western blot analysis. In kind it is functional, cell-based. To be noted: dose 0.2-5 µM, time lower […], time upper 72.0 hrs, DDE = dose-dependent effect.
The target in assay [1] is Histone-lysine N-methyltransferase SETD1B (Homo sapiens) (UniProt Q9UPS6). The experiment in a line: Inhibition of N-terminal GST-tagged SET1B (1629 to 1923 residues) (unknown origin) expressed in Escherichia coli at 1 uM using 3H-SAM as a substrate relative to control. The method, boiled down:
(§1)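 Contracted 3H-SAM methyl-transfer scintillation proximity assay against a panel of methyltransferases; compound tested at 1 μM in duplicate; inhibition expressed as percent of control enzyme activity.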

Assay [2] deals with Histone-lysine N-methyltransferase 2A (Homo sapiens) (UniProt Q03164). Nature of the assay: Inhibition of N-terminal His-tagged MLL1 (3745 to 3969 residues) (unknown origin) expressed in Escherichia coli at 1 uM using 3H-SAM as a substrate relative to control. The method, boiled down:
as §1

Assay [3] has as its target N-lysine methyltransferase KMT5A (Homo sapiens) (UniProt Q9NQR1). The experiment in a line: Inhibition of SETD8 (unknown origin) at 1 uM using 3H-SAM as a substrate relative to control. The method, boiled down: as §1
The target of assay [4] is T1, Histone-lysine N-methyltransferase EHMT2 (Homo sapiens) (UniProt Q96KQ7).
T1 sequence (whole entry): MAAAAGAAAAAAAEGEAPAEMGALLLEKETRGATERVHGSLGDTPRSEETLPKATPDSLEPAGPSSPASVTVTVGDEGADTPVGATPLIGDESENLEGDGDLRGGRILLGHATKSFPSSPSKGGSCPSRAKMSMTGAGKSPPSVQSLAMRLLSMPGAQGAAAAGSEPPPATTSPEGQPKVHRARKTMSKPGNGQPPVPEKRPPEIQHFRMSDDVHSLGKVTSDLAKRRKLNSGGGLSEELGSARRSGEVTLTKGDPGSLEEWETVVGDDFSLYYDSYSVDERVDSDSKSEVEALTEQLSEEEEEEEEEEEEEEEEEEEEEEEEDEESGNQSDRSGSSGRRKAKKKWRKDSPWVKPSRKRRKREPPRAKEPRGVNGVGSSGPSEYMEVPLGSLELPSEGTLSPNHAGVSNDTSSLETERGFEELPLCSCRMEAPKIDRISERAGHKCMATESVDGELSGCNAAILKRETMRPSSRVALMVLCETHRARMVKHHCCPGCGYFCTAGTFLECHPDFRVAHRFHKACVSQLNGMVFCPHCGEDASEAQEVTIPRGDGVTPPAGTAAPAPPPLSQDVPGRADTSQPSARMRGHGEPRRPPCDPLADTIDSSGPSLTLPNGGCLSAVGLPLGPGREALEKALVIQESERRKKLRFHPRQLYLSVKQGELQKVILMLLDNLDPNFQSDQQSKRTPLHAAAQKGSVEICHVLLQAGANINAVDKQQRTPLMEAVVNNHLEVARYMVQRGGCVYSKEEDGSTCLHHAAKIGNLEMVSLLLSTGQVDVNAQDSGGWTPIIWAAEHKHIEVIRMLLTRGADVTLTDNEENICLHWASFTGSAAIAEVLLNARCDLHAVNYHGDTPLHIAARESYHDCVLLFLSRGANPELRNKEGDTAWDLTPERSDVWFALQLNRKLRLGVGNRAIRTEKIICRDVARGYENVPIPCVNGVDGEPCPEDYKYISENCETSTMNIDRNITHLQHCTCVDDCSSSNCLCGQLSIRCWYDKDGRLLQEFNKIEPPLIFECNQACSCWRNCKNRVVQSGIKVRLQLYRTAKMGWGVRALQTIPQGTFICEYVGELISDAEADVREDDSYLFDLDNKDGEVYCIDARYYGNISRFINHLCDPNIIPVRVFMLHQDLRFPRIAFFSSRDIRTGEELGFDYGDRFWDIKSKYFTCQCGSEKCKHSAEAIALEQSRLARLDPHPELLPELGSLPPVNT
Nature of the assay: Inhibition of human G9a (913 to 1193 residues) assessed as covalent modification by measuring G9a adduct formation at 50 uM incubated for 1 hr by mass spectrometry relative to control. The procedure, abridged: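 Purified G9a or GLP catalytic domain (5 μM) in 50 mM Tris-HCl pH 7.5, 150 mM NaCl incubated with 50 μM compound or DMSO at room temperature (1 h, or 30 and 60 min in time course); intact mass by ESI LC/MS-TOF; adduct % = adduct/(protein + adduct) × 100.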

Assay [5] concerns the target Protein arginine N-methyltransferase 3 (Homo sapiens) (UniProt O60678). The experiment in a line: Inhibition of N-terminal His-tagged PRMT3 (2 to 531 residues)(unknown origin) expressed in Escherichia coli at 1 uM using 3H-SAM as a substrate relative to control. The method, boiled down: as §1

Histone-lysine N-methyltransferase 2A (Homo sapiens), sequence (Q03164 1-2718 limits assumed): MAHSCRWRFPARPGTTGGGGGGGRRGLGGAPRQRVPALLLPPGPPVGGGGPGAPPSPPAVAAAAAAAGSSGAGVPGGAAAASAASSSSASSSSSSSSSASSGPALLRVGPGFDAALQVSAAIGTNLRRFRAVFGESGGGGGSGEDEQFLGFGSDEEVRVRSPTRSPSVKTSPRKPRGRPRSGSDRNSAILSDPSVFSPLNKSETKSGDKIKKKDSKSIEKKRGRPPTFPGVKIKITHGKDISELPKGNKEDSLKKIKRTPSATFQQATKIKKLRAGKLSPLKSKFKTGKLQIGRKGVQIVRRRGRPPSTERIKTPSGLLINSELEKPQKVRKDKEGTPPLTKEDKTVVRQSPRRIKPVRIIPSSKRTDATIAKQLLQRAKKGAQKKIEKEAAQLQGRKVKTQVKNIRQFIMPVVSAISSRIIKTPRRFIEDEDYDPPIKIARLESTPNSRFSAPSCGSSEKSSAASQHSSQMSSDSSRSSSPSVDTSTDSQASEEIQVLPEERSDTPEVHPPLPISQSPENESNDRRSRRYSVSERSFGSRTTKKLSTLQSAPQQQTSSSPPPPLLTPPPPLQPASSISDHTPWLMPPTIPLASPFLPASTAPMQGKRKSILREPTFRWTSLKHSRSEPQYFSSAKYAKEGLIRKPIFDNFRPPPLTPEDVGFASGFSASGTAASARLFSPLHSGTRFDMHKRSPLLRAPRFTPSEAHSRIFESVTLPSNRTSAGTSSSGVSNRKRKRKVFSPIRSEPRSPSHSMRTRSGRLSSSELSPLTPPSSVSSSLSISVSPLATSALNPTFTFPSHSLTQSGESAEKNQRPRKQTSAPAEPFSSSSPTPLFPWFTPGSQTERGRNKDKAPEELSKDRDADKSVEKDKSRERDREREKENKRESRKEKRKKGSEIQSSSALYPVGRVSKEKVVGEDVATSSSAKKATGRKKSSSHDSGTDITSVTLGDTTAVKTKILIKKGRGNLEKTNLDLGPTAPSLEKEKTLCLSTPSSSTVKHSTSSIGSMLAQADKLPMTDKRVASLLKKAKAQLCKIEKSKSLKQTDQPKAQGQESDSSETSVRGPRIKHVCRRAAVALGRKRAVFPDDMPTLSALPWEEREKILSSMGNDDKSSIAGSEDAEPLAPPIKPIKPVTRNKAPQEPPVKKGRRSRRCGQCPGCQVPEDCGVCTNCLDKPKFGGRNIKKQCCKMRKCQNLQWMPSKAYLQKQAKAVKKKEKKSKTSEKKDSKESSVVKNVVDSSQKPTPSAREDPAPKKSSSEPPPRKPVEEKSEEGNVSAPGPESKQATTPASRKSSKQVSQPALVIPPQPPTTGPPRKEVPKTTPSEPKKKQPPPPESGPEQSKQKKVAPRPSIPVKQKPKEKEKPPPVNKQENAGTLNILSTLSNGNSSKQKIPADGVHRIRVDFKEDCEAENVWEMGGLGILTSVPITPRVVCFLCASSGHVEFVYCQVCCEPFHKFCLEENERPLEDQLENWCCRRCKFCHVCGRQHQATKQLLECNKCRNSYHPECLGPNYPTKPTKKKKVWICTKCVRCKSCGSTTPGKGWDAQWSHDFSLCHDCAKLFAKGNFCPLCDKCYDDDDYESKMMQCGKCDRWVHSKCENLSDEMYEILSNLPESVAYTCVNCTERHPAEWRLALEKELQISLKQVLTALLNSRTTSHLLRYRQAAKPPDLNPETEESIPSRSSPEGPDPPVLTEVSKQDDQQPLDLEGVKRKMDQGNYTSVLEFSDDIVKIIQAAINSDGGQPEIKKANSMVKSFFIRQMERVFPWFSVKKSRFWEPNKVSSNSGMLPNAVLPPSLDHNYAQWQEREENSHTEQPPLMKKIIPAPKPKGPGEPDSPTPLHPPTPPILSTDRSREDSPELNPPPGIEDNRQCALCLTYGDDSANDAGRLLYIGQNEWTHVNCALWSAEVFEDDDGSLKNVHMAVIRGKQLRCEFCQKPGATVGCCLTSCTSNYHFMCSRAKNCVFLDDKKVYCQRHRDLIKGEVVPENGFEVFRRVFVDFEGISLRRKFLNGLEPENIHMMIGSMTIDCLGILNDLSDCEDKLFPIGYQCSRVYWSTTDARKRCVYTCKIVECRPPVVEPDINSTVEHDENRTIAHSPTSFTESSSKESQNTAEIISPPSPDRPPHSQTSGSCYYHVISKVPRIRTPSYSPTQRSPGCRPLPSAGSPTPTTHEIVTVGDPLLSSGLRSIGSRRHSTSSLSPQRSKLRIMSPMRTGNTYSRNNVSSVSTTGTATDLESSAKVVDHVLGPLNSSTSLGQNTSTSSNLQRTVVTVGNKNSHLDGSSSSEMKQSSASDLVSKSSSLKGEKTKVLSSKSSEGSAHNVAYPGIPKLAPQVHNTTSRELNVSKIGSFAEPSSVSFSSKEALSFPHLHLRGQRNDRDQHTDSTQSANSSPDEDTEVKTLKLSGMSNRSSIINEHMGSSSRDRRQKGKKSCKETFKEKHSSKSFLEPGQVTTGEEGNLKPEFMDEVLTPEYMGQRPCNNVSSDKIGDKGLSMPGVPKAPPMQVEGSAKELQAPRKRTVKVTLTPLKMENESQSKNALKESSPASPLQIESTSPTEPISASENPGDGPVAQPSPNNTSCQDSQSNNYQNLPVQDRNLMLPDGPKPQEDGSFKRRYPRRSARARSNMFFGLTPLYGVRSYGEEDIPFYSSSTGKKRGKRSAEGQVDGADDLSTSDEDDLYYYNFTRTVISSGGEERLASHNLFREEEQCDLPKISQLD
Histone-lysine N-methyltransferase 2A (Homo sapiens), sequence (Q03164 2719-3969 limits assumed): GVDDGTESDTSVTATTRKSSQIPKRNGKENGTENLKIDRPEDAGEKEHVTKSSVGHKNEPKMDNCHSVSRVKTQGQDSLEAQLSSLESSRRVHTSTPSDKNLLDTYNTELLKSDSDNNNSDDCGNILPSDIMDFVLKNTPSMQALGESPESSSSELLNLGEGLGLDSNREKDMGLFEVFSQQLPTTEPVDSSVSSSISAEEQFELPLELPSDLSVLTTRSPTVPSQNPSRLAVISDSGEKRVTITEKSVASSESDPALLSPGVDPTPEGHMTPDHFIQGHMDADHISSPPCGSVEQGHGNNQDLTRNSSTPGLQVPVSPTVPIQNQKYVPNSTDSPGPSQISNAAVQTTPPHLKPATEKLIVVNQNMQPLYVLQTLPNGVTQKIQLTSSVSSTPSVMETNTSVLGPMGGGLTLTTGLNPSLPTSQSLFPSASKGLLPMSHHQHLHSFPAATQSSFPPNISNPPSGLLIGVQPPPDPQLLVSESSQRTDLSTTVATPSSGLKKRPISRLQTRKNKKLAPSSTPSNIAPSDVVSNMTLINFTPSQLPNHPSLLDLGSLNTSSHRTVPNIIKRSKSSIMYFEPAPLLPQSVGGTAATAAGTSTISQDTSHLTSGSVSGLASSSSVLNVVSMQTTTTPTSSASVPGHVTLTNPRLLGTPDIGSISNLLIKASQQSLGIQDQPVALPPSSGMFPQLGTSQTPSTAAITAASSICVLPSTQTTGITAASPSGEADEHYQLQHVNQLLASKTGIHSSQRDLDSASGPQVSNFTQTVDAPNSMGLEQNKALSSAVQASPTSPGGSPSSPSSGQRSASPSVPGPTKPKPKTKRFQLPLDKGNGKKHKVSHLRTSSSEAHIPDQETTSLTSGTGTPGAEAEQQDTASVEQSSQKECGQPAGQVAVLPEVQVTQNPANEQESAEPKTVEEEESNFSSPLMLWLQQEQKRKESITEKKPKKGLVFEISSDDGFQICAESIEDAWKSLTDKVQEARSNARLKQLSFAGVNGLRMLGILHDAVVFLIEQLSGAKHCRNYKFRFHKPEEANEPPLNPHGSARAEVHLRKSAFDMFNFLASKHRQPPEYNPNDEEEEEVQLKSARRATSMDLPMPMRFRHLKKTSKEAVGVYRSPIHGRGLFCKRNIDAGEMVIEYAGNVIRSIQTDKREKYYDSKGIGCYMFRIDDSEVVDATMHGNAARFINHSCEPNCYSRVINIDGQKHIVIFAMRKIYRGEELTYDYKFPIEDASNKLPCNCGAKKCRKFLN
Protein arginine N-methyltransferase 3 (Homo sapiens), sequence (O60678 2-531 limits assumed): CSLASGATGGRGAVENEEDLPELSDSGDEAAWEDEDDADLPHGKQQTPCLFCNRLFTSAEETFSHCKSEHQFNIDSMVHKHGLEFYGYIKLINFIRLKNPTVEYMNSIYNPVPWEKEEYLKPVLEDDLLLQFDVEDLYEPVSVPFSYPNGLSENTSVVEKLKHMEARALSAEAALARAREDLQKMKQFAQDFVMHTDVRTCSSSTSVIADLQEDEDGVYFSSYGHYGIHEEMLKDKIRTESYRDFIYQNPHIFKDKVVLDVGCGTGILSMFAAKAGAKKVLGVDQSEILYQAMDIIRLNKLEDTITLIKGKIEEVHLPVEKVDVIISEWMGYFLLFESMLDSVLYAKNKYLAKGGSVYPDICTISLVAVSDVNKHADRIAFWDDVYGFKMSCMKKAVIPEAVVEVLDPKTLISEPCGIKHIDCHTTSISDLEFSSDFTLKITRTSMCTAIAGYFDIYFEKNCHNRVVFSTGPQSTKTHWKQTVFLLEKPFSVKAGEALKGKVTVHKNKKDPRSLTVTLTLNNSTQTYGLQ
N-lysine methyltransferase KMT5A (Homo sapiens), sequence (Q9NQR1 whole entry): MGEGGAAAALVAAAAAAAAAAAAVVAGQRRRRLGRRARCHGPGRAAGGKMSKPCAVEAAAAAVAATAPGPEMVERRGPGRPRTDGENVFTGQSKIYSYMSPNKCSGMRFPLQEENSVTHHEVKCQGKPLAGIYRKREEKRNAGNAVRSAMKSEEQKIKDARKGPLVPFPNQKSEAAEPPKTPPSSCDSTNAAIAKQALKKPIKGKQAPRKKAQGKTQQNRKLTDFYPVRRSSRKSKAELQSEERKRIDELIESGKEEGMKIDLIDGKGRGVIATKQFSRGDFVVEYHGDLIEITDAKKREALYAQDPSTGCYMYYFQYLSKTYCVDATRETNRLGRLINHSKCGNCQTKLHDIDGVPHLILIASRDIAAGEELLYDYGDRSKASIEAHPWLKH

Consider `C=CC(=O)Nc1cc(NC2CCN(C(C)C)CC2)c2cc(OC)c(OCCCN3CCCC3)cc2n1`, for which, in the assay on MDA-MB-231, the Activity entry is “Dde”. Besides, the inhibition was below 50% in assay [1]; below 50% in assay [2]; below 50% in assay [3]; 50% in assay [4]; below 50% in assay [5].

The inhibition is the percentage by which the read-out fell short of the control.

For the origin of these results see ChEMBL document CHEMBL5126600, “Discovery of the First-in-Class G9a/GLP Covalent Inhibitors” (J Med Chem, 2022).
